In ChEMBL document CHEMBL1156138, “Identification of novel agonists of the integrin CD11b/CD18” (Bioorg Med Chem Lett, 2009):

Experiments:
Integrin alpha-M/beta-2 = Integrin alpha-M/beta-2 (Homo sapiens, UniProt P05107+P11215); assay: Agonist activity at CD11b/CD18 expressed in K562 cells assessed as increase in cell adhesion to fibrinogen; type: functional, cell-based
Procedure, shortened: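 K562 cells stably transfected with wild-type CD11b/CD18 were tested for compound-induced adhesion to immobilized fibrinogen. The assay was a no-wash cell-adhesion format in TBS containing 1 mM each Ca2+ and Mg2+. Compounds were tested over a range of concentrations. EC50 was taken as the concentration giving a 50% increase in cell adhesion.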

[1] = Selectivity ratio for CD11b/CD18 over CD11a/CD18

Integrin alpha-M/beta-2, sequence (P05107 23-769 limits assumed, other chains not shown): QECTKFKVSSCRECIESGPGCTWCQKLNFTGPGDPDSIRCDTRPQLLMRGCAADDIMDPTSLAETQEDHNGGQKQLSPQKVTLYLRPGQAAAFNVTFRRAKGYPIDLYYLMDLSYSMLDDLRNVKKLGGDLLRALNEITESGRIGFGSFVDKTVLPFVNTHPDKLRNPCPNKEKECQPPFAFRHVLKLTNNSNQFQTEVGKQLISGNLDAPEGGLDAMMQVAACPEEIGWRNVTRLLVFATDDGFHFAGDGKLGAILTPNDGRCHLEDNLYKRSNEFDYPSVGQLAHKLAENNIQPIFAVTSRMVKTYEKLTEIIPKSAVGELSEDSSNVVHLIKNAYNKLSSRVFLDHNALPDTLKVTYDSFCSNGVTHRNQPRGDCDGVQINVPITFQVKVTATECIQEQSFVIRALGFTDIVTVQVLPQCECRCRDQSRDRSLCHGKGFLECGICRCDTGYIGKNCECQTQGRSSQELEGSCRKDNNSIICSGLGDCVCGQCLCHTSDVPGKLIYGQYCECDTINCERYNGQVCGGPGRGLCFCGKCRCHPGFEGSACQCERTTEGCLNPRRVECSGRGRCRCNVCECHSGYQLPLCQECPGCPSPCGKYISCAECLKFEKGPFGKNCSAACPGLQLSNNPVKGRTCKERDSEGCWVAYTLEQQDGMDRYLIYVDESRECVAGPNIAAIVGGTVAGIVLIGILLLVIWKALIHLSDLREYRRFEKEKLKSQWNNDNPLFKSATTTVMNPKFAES

SMILES | EC50 (Integrin alpha-M/beta-2; k562) | EC50 (Integrin alpha-M/beta-2; read-out: EC50) [µM] | other results
CCOC(=O)CN1C(=O)S/C(=C\c2ccc(N3CCOCC3)o2)C1=O | Not Active |  | 
NS(=O)(=O)c1ccc(N2C(=O)S/C(=C\c3ccc(Cc4ccccc4)o3)C2=O)cc1 | Not Active |  | 
COC(=O)CN1C(=O)S/C(=C\c2ccc(-c3ccc(C(=O)O)cc3)o2)C1=O | Not Active |  | 
COC(=O)C(C)N1C(=O)S/C(=C\c2ccc(-c3ccc(Cl)cc3Cl)o2)C1=O (configuration not stated) | Not Active |  | 
Cc1ccc(/C=C2\SC(=O)N(C)C2=O)o1 | Not Active |  | 
CCOC(=O)CN1C(=O)S/C(=C\c2ccc(-c3cc(C(=O)O)ccc3Cl)o2)C1=O |  | 40.9 | 
CCOC(=O)CN1C(=O)S/C(=C\c2ccc(N3CCCC3)o2)C1=O |  | 23.2 | 
O=C(CN1C(=O)S/C(=C\c2ccc(-c3ccc(Cl)cc3Cl)o2)C1=O)c1ccccc1 |  | 35.6 | 
CCOC(=O)CN1C(=O)S/C(=C\c2ccc(-c3ccc(Cl)cc3Cl)o2)C1=O |  | 13.6 | Ratio [1]: 2
CCOC(=O)CN1C(=O)S/C(=C\c2ccc(-c3ccc(C(=O)O)cc3C)o2)C1=O | Not Active |  | 
O=C1S/C(=C\c2ccc(-c3ccc(Cl)cc3Cl)o2)C(=O)N1c1ccccc1 |  | > 50 | 
CCCN1C(=O)S/C(=C\c2ccc(-c3ccc(Cl)cc3Cl)o2)C1=O | Not Active |  | 
Cc1ccc(C(=O)CN2C(=O)S/C(=C\c3ccc(-c4ccc(Cl)cc4)o3)C2=O)cc1 |  | > 50 | 

Further lines, with some results ahead:

EC50 (Integrin alpha-M/beta-2; k562) | EC50 (Integrin alpha-M/beta-2; read-out: EC50) [µM] | SMILES | other results
 | 22.3 | Cc1cccc(NC(=O)CN2C(=O)S/C(=C\c3ccc(-c4ccccc4)o3)C2=O)c1 | 
 | 40.4 | CCOC(=O)CN1C(=O)S/C(=C\c2ccc(-c3ccc(Br)cc3)o2)C1=O | 
 | > 50 | CCOC(=O)CN1C(=O)S/C(=C\c2ccc(-c3ccc(Cl)c(C(=O)O)c3)o2)C1=O | 
 | 18 | Cc1cccc(NC(=O)CN2C(=O)/C(=C/c3ccc(Cc4ccco4)o3)SC2=S)c1 | 
Not Active |  | COC(=O)CN1C(=O)S/C(=C\c2ccc(Sc3ccccc3)o2)C1=O | 
 | 18.6 | CCOC(=O)CN1C(=O)S/C(=C\c2ccc(-c3ccc(C)cc3Br)o2)C1=O | 
 | 10.5 | CCOC(=O)CN1C(=O)S/C(=C\c2ccc(-c3ccccc3)o2)C1=O | 
Not Active |  | O=C(CN1C(=O)S/C(=C\c2ccc(-c3ccc(Cl)cc3Cl)o2)C1=O)Nc1ccccc1F | 
